Hits are enriched below; roughly 3.6% of the tested compounds scored in any of these assays.
NadD inh – blocks S. aureus nicotinate mononucleotide adenylyltransferase; purified NadD enzyme, colorimetric absorbance read-out; inhibition, % at 20 µM; hit rate 0.78% among 360,000; in the data active means inhibition above about 26%
UCH37 DUB inh – blocks the human deubiquitinase UCH37; Q9Y5K5; purified proteasome/UCH37, Ub-AMC cleavage fluorescence; inhibition, % (test concentration not listed); hit rate 0.33% among 330,000; AID 588478;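 active means mean inhibition over replicate wells above about 20%, limit read from the data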;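 further: 0% = compound-free wells with enzyme and 100% = wells lacking proteasome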
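Test system – human UCH37 enzyme supplied as purified proteasome complex · Incubation – 30 min preincubation with enzyme, 25 min cleavage at room temperature · Detection – AMC fluorescence from Ub-AMC cleavage, excitation 355 nm, emission 460 nm · Benchmarks – no-proteasome wells (full inhibition) and compound-free wells (no inhibition)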
SENP1 FRET inh – blocks the human SENP1 SUMO protease catalytic domain. Q9P0U3. recombinant SENP1 catalytic domain, CyPet-SUMO1-YPet FRET cleavage. inhibition, % at 10 µM. hit rate 0.21% among 360,000. AID 624204;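 active means inhibition at least 30% at 10 µM, raw YFP signal under a set limit, fluorescence ratio 0.5 to 1.5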;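 further: 0% = enzyme with DMSO and 100% = no enzyme wells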
Target sequence (Q9P0U3 419-644 limits assumed): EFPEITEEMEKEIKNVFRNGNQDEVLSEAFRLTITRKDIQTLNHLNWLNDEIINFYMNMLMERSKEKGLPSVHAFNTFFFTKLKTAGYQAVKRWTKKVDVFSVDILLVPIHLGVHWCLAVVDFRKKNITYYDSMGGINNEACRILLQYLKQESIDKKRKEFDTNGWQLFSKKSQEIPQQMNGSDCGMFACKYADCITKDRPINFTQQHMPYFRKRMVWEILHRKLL
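Material – human SENP1 catalytic domain · Input – SENP1 enzyme, 20 pM final · Compound dosing – single concentration of 10 µM compound, 0.5% DMSO final · Timing – enzyme reaction for 50 min at room temperature, dark · Measured by – FRET fluorescence in CFP and YFP emission channels · Control set – no-enzyme wells low, DMSO-plus-enzyme wells high control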
ATG4B inh – inhibitors of human ATG4B cysteine protease; Q9Y4P1; ATG4B cleavage of LC3-PLA2, NBD-HPC fluorescence, 1 h; inhibition, % at 8.33 µM; hit rate 0.51% among 340,000; in the data active means inhibition above about 40%
Target sequence (Q9Y4P1 whole entry, looked up): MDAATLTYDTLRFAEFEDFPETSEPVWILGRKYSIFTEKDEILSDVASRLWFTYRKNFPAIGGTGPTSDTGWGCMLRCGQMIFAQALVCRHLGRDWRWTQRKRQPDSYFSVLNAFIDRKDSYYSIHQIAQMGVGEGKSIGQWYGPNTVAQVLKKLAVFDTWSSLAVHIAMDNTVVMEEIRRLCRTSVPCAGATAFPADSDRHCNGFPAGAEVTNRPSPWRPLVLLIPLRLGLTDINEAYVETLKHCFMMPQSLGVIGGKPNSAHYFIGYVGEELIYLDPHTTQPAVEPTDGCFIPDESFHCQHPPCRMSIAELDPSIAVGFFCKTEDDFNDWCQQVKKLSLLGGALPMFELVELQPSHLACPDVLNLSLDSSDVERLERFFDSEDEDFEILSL
NR3A LBD binder – NR3A (human) ligand-binding domain modulation | NR3A LBD differential scanning fluorimetry, Tm shift; 0% = protein alone, 100% = glycine-bound protein | AID 1259313 | Tm shift relative to glycine control, % at 25 µM | hit rate 2.5% among 340,000;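 active means melting temperature shift of at least 10% of the positive control shift, at one fixed dose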
An asterisk follows results filed as active; i = inactive; · = not tested or not shown.

SMILES | NadD inh | UCH37 DUB inh | SENP1 FRET inh | ATG4B inh | NR3A LBD binder
O=C(NNc1nc2ccccc2s1)Nc1ccc(Cl)c(Cl)c1 | 6.2 | · | -5.3 | -2.1 | 15.9*
COC(=O)c1cnn(-c2ccccc2)c1/C=N/NC(=S)Nc1ccc(Cl)cc1 | 2.0 | · | 1.7 | -6.3 | 12.6*
CCc1cc(=O)oc2cc(OC(=O)c3ccco3)ccc12 | -4.0 | i | -143.4 | -9.7 | 476.1*
O=[N+]([O-])c1ccc(N=Nc2c(O)[nH]c3ccc(F)cc23)cc1 | 10.6 | 7.1 | 49.5* | -11.2 | 18.9*
O=C(CC1SC(=Nc2ccccc2)N(CCc2ccccn2)C1=O)Nc1ccc(F)cc1 (stereo not given) | -4.1 | 5.4 | 2.0 | -1.1 | -15.1
COc1ccc(/C=C2\SC(=NCc3ccccc3)NC2=O)cc1 | 0.7 | 0.2 | 3.7 | 7.5 | 16.8*
CCn1cc(C=NNC(=O)c2ccc3c(c2)OCO3)c(C)n1 | · | 4.3 | · | · | ·
Cc1ccccc1N(CC(=O)NN=Cc1cc(C)n(-c2ccccc2C)c1C)S(C)(=O)=O | · | 5.6 | · | · | ·
COc1ccc(N=C2NC(=O)/C(=C/c3ccco3)S2)cc1 | 0.5 | 0.7 | 3.1 | -5.0 | 4.8
CC1=C(N2CCCCC2)CCC1=O | -5.5 | 33.1* | 0.2 | 0.6 | 0.3
Cc1cc2nc(-c3cccc(Cl)c3)c(Cc3ccsc3)n2c(C)c1Br | 16.7 | · | 9.3 | · | ·
CC(=O)Nc1ccc(NC(=O)/C=C/c2ccccc2)cc1 | -1.1 | 6.3 | -0.5 | -2.1 | 5.5
Cc1ccc(NC(=O)Cn2nnc(C(=O)Nc3ccc(F)c(Cl)c3)c2N)cc1 | 1.0 | 0.6 | 3.3 | 2.8 | 31.8*
CCCC(=O)Nc1nc(C)c(-c2csc(Nc3cc(OC)ccc3OC)n2)s1 | 21.8 | -4.3 | -6.1 | -18.0 | -0.2
CN(c1ccccc1)c1ccc(/C=C/[N+](=O)[O-])cc1 | 12.2 | · | 9.8 | 4.9 | 16.2*
CC(=NNc1nc(-c2ccccn2)nc2ccccc12)c1ccc(F)cc1 | · | 8.0 | · | · | ·
O=C(CCC(=O)OCC(=O)c1ccccc1)Nc1cccc(Cl)c1 | -2.2 | 2.0 | 1.7 | -3.1 | 23.7*
COc1cc(/C=N/NC(=O)c2cccc([N+](=O)[O-])c2)ccc1OCc1ccc(C)cc1 | 12.8 | · | 2.2 | 3.0 | 16.7*
Oc1ccc2c(c1)OCC1(O)Cc3cc(O)c(O)cc3C21 (stereo not given) | 3.3 | · | 30.9* | -6.3 | -1.1
O=C(NN=Cc1ccc(F)cc1)c1cc[n+]([O-])cc1 | · | 6.2 | · | · | ·
O=C(Nc1cccc(-c2cn3ccsc3n2)c1)c1ccccc1 | 1.2 | 5.9 | -0.1 | 6.5 | 21.1*
Oc1ccccc1-c1cc(-c2ccccc2)no1 | 3.4 | 7.5 | 2.1 | -4.8 | 19.1*
COc1cc(C=NN2CCN(c3ccc(Cl)cc3)CC2)cc(OC)c1OC(C)=O | · | 1.7 | · | · | ·
COC(=O)NN=Cc1cn(CCOc2ccc(OC)cc2)c2ccccc12 | · | 2.7 | · | · | ·
CC1Cc2ccccc2N1C(=O)CSc1nnc2c(n1)[nH]c1ccc(F)cc12 (stereo not given) | 21.4 | 4.5 | -3.6 | -12.8 | 22.2*
SMILES | NadD inh | UCH37 DUB inh | SENP1 FRET inh | ATG4B inh | NR3A LBD binder
O=C(CCCN1C(=O)C2CC=CCC2C1=O)Nc1cccc(F)c1 (stereo not given) | -6.2 | -1.7 | -1.3 | -5.5 | 11.1*
CCc1c(C)c(C#N)c2[nH]c3ccccc3n2c1=S | 19.6 | -3.9 | -29.3 | -0.9 | 10.9*
O=C(NCCc1ccccc1)c1ccc2c(=O)[nH]c3c(C(=O)NCC4CCCO4)sc(=S)n3c2c1 (stereo not given) | 23.3 | · | 53.5* | 17.6 | 3.2
OC(COCC(F)(F)C(F)(F)C(F)(F)C(F)F)Cn1c2ccc(Cl)cc2c2cc(Cl)ccc21 (stereo not given) | -6.8 | · | -0.2 | -2.7 | 19.4*
CCC1CCCCN1C(=O)CSc1nc2c(cnn2-c2ccc(C)cc2)c(=O)[nH]1 (stereo not given) | 6.7 | 3.7 | 0.1 | -5.1 | 16.1*
Cc1nc(NC(=O)/C=C/c2ccccc2)sc1C(=O)Nc1cccc(Cl)c1 | 11.7 | · | 1.7 | -3.8 | 31.6*
NC(N)=NN=Cc1ccc(OCc2ccccc2Cl)cc1 | · | 6.1 | · | · | ·
Cc1noc(C)c1NC(=O)N(C)C[C@H]1Oc2c(NC(=O)Nc3ccc(C(F)(F)F)cc3)cccc2C(=O)N([C@H](C)CO)C[C@@H]1C | -6.0 | 1.1 | -1.7 | -9.5 | -5.4
O=C(CNC(=O)C1COc2ccccc2O1)NN=Cc1ccc(O)cc1O (stereo not given) | · | -4.9 | · | · | ·
COc1ccc(NC(=O)Nc2nnc(-c3cccs3)s2)cc1 | 5.3 | 0.4 | -2.8 | 3.1 | 16.3*
COc1cccc(C=C2Cc3ccccc3C2=O)c1 | -10.6 | · | 2.4 | · | ·
CN(N=Cc1c[nH]c2ccccc12)c1cnn(-c2ccc(F)c(Cl)c2)c(=O)c1Cl | · | 5.8 | · | · | ·
Oc1cc(CNC2CCCCC2)c(O)cc1CNC1CCCCC1 | 30.8* | 2.4 | 13.5 | 0.6 | 0.2
O=C(NCCCN1CCOCC1)c1ccc(Sc2ccccc2Cl)c([N+](=O)[O-])c1 | -8.0 | 4.6 | 2.3 | -8.5 | 17.8*
O=C(N/N=C/c1c[nH]c2ccc(Br)cc12)c1ccn(Cc2ccc(Cl)cc2)n1 | 21.7 | · | 1.6 | 0.1 | 18.2*
CCN(CC)Cc1c(C(=O)N/N=C/c2cccc(OCc3cccc(Cl)c3)c2)nnn1-c1nonc1N | 8.9 | · | 2.3 | -0.3 | 12.5*
COc1ccc(/C=N\NC(=O)c2cccc(F)c2)cc1COc1ccccc1 | -1.1 | · | 0.2 | -12.4 | 16.1*
O=[N+]([O-])c1cccc(/C=N/N=C\c2ccccc2)c1 | -7.2 | · | 0.7 | 3.7 | 0.4
Cc1ccc2nc(-c3ccc(NS(C)(=O)=O)cc3)cc(-c3ccccc3)c2c1 | 7.3 | -54.7 | 7.1 | -1.4 | 7.1
CCOc1ccc(C=NNC(=O)c2nnn(-c3nonc3N)c2-c2cccs2)cc1 | · | -237.0 | · | · | ·
O=[N+]([O-])c1ccc(-c2ccc(/C=N/Nc3nc(NCc4ccccc4)nc(N4CCOCC4)n3)o2)cc1 | 22.7 | · | -31.4 | 5.2 | 10.8*
CCOc1ccc(CCNC(=O)C2CCCN(c3nn4c(=O)cc(C)nc4s3)C2)cc1OCC (stereo not given) | -0.6 | -2.1 | 2.3 | -0.7 | 0.9
Cc1csc(NN=Cc2ccc(O)c([N+](=O)[O-])c2)n1 | · | 20.4* | · | · | ·
COc1ccc(NC(=O)Nc2cccc3c2O[C@H](CN(C)C(=O)Nc2ccccc2)[C@@H](C)CN([C@H](C)CO)C3=O)cc1 | 1.6 | -3.1 | 1.0 | -17.3 | 1.1
O=C(O)c1ccc(S(=O)(=O)c2ccc3c(c2)C(=O)N(NC(=O)c2ccccc2)C3=O)cc1 | 0.1 | 2.5 | 3.8 | 4.4 | 23.0*
SMILES | NadD inh | UCH37 DUB inh | SENP1 FRET inh | ATG4B inh | NR3A LBD binder
C=CCn1c(N)cc(=O)nc1SC(C)C(=O)Nc1ccc(C(=O)OCC)cc1 (stereo not given) | -1.9 | 2.0 | -4.8 | 9.3 | 14.5*
CC(=O)c1ccc(OCc2ncc(C(F)(F)F)cc2Cl)cc1 | 1.0 | 4.1 | 4.1 | 2.1 | -1.7
N[C@@H](Cc1cc(I)c(Oc2cc(I)c(O)c(I)c2)c(I)c1)C(=O)O | · | 2.3 | · | 44.9* | -3.8
Cc1cccc2cc(C#N)c(N3CCN(C)CC3)nc12 | -1.5 | -57.0 | -42.1 | -13.4 | 0.1
COc1cccc(C(=O)/C=C/Nc2ccc(NC(C)=O)cc2)c1 | -3.9 | 8.0 | -27.2 | 7.8 | 7.1
Cc1ccc(OCC(=O)NN=Cc2cccs2)c([N+](=O)[O-])c1 | · | 0.9 | · | · | ·
